Reference: ChEMBL document CHEMBL3580655, “Identification of a Potent Inhibitor of CREB-Mediated Gene Transcription with Efficacious in Vivo Anticancer Activity” (J Med Chem, 2015)
Active and inactive are the calls of the source. The calls are words filed in the database; no cut-off is given here.

Legend:
[1] = Inhibition of CREB-mediated gene transcription in human HEK293T cells transfected with pCRE-RLuc by renilla luciferase reporter assay; type: cell-based; conditions: HEK-293T
A549 = experiment: Antiproliferative activity against human A549 cells assessed as inhibition of cell growth after 72 hrs by MTT assay; type: functional; conditions: A549, 72 h
Summary of the method: (§1)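 Cells seeded, allowed to attach overnight, then exposed to a range of concentrations for 72 h. MTT 0.5 mg/mL in complete medium, 3 h at 37 °C, formazan dissolved in DMSO, absorbance 570 nm. Percent growth = 100×(treated−time-zero)/(medium control−time-zero). GI50 from nonlinear regression of the growth–concentration curve. Mean ± SD of at least two independent experiments in duplicate; highest concentration 100 μM.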

MCF7 = experiment: Antiproliferative activity against human MCF7 cells assessed as inhibition of cell growth after 72 hrs by MTT assay; type: functional; conditions: MCF7, 72 h; summary of the method: as §1
MDA-MB-231 = experiment: Antiproliferative activity against human MDA-MB-231 cells assessed as inhibition of cell growth after 72 hrs by MTT assay; type: functional; conditions: MDA-MB-231, 72 h; summary of the method: as §1
MDA-MB-468 = experiment: Antiproliferative activity against human MDA-MB-468 cells assessed as inhibition of cell growth after 72 hrs by MTT assay; type: functional; conditions: MDA-MB-468, 72 h; summary of the method: as §1
HEK-293T = experiment: Inhibition of CREB-mediated gene transcription in human HEK293T cells assessed as inhibition of forskolin-stimulated Nurr1/NR4A2 transcription at 1000 nM after 1 hr by qRT-PCT analysis; type: cell-based
Summary of the method: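 HEK 293T cells exposed to a range of compound concentrations for 1 h, then DMSO or forskolin (10 μM) for 45 min. Nurr1/NR4A2 transcript level measured by qRT-PCR as relative mRNA.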

[2] = molecular target: Cellular tumor antigen p53 (Homo sapiens) (UniProt P04637); experiment: Inhibition of P53 (unknown origin) transfected in human HEK293T cells assessed as inhibition of forskolin-stimulated gene transcription after 30 mins by CRE-RLuc complementation assay; type: cell-based; conditions: HEK-293T
Cellular tumor antigen p53 (Homo sapiens), sequence (P04637 whole entry, looked up, the tested form may be a part): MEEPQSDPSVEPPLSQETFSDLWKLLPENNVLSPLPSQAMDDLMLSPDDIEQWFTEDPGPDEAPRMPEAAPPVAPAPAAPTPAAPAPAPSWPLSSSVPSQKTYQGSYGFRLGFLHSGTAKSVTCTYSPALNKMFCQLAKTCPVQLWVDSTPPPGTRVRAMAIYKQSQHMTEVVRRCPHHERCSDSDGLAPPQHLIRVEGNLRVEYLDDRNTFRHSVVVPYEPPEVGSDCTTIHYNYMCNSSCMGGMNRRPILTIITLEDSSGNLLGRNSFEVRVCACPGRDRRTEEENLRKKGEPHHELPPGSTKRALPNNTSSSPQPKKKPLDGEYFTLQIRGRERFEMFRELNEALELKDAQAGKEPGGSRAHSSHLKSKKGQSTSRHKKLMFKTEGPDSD
Summary of the method: (§2)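 HEK 293T cells transfected with the relevant plasmid combinations (VP16-CREB: VP16 activation domain fused to full-length CREB; or p53), then exposed to a range of concentrations before Renilla luciferase measurement. Activity normalized to protein concentration, expressed as RLU/μg protein.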

[3] = molecular target: Cellular tumor antigen p53 (Homo sapiens) (UniProt P04637); experiment: Inhibition of P53 (unknown origin) transfected in human HEK293T cells assessed as inhibition of forskolin-stimulated gene transcription at > 1 uM after 30 mins by CRE-RLuc complementation assay; type: cell-based; conditions: HEK-293T; summary of the method: as §2

Row | IC50 [1] [nM] | GI50 (A549) [nM] | GI50 (MCF7) [nM] | GI50 (MDA-MB-231) [nM] | GI50 (MDA-MB-468) [nM] | inhibition [2] | inhibition [3] | Compound | inhibition (HEK-293T)
1 | 7300 | 39200 | 29000 | 82700 | 10200 |  |  | O=C(NCCCOc1cc2ccccc2cc1C(=O)Nc1ccc(Cl)cc1O)c1cc2ccccc2cc1OCCCO | 
2 | > 50000 | > 100000 | > 100000 | > 100000 | 13700 |  |  | O=C(NCCCOc1cc2ccccc2cc1C(=O)Nc1ccc(Cl)cc1O)c1cc2ccccc2cc1OCCCN1CCOCC1 | 
3 | 5230 | 2170 | 1890 | 2710 | 1850 |  |  | NCCOc1cc2ccccc2cc1C(=O)NCCCOc1cc2ccccc2cc1C(=O)Nc1ccc(Cl)cc1O | 
4 |  | 290 | 140 | 370 | 220 |  |  | NCCCOc1cc2ccccc2cc1C(=O)NCCCOc1cc2ccccc2cc1C(=O)Nc1ccc(Cl)cc1O | Active
5 |  |  |  |  |  | inactive | Active | NCCCOc1cc2ccccc2cc1C(=O)NCCOc1cc2ccccc2cc1C(=O)Nc1ccc(Cl)cc1O | 
6 | 5300 | 2320 | 2660 | 5820 | 2320 |  |  | NCCCOc1ccccc1C(=O)NCCCOc1cc2ccccc2cc1C(=O)Nc1ccc(Cl)cc1O | 
7 | 300 | 1160 | 810 | 1210 | 250 |  |  | NCCOc1cc2ccccc2cc1C(=O)NCCOc1cc2ccccc2cc1C(=O)Nc1ccc(Cl)cc1O | 
8 | 18500 | 260 | 1650 | 260 | 200 |  |  | CNCCCOc1cc2ccccc2cc1C(=O)NCCCOc1cc2ccccc2cc1C(=O)Nc1ccc(Cl)cc1O | 
9 | 10000 | 2440 | 2300 | 4610 | 1820 |  |  | NCCCOc1cc2ccccc2cc1C(=O)NCCCOc1ccccc1C(=O)Nc1ccc(Cl)cc1O | 
10 | 4690 | 950 | 1720 | 1000 | 1620 |  |  | NCCCOc1cc2ccccc2cc1C(=O)NCCCOc1cc2ccccc2cc1C(=O)Nc1ccc(Cl)cc1 | 
